Assay outcomes from PubChem BioAssay.
Compounds with a hit are over-represented: about 3.7% of the library has one in this group of screens.
EBI2 block – blocks human EBI2 receptor beta-arrestin signaling; P32249; EBI2 beta-arrestin recruitment, luminescence, 7a,25-OHC stimulated; inhibition, % at 5 µM; 0.81% of 360,000 active; in the data active = inhibition above about 38%;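 note: enzyme fragment complementation signal reports receptor beta-arrestin coupling in cells; 0% = agonist plus DMSO wells and 100% = wells without agonist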
Granule exo inh – blocks lytic granule exocytosis | AID 651702 | inhibition, % at 10 µM | 0.66% of 360,000 active | TALL-104 LAMP-1 surface exposure, flow cytometry; cells stimulated with thapsigargin and PMA;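 active = inhibition above about 55%, limit read from the data; inconclusive = no clear call, values can overlap the other calls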
Myeloid diff MLP – promotes myeloid progenitor differentiation; ER-HoxA9 myeloid progenitors, lysozyme-GFP differentiation, flow cytometry; calls only at 10 µM; 1% of 360,000 active; AID 624256;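 active = normalized GFP-positive differentiation at or above the plate's own cutoff, the solvent-only control mean plus 3 SD; inconclusive = no clear call, values can overlap the other calls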;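 note: cells exposed to compound for four days before flow analysis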
MC4R barr agon – human MC4R agonism via beta-arrestin; 0.98% of 360,000 active; P32245; U2OS MC4R beta-arrestin complementation, luminescence; percent of melanotan II response, DMSO zero; activation, % at 8.9 µM;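 active = activation above a per-plate cutoff, the mean activation of sample wells on that plate plus 3 SD, cut at about 8% in these data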
Target sequence (P32245 whole entry, looked up): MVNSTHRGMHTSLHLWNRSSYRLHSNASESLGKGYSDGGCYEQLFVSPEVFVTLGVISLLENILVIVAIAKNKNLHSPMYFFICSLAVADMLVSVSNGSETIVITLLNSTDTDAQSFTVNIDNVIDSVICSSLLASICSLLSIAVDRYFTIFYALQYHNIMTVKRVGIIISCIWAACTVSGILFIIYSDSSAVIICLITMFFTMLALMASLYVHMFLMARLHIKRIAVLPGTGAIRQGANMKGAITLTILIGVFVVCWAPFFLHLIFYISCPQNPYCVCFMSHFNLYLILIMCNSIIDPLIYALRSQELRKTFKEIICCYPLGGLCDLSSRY
MC4R antag cAMP – human MC4R antagonism in cAMP assay | MC4R-expressing cells, MTII-stimulated cAMP, LANCE TR-FRET | inhibition, % at 6.5 µM | 0.48% of 360,000 active | P32245 | AID 540295;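 active = inhibition above its plate's cutoff, the mean of tested wells on that plate plus 3 SD, cut at about 29% in these data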;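 note: 0% = Melanotan II alone and 100% = Melanotan II plus saturating MCL0020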
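Material: U2OS-MC4R stable cell line | Reagent: Melanotan II challenge after compound preincubation | Doses: One concentration, 6.5 µM nominal | Incubation: 30-min compound preincubation, 1-h Melanotan II challenge, 1-h detection, room temperature | Signal: TR-FRET cAMP assay | Replicates: One well per compound, no replicates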
* = called active by the depositor; i = inactive; ? = inconclusive; · = no result given; + = active, no number.

SMILES	EBI2 block	Granule exo inh	Myeloid diff MLP	MC4R barr agon	MC4R antag cAMP
C[C@H](CO)N1C[C@H](C)[C@@H](CN(C)S(=O)(=O)c2ccc(F)cc2)Oc2ccc(NC(=O)C3CC3)cc2C1=O	-3.2	0.4	i	0.0	0.2
CC(C)Oc1ccc(C(=O)O)cc1	-1.8	-19.9	i	-2.0	0.1
Cc1c(C(=O)Oc2ccc(-c3cnc4ccccc4n3)cc2)cccc1[N+](=O)[O-]	10.7	-0.6	i	2.8	5.6
COc1ccc2c(-c3ccc(OCCN4CCOCC4)cc3)c(-c3ccccc3OC)sc2c1	-2.6	2.0	i	-3.0	2.9
CC(C)CN(C(=O)COC(=O)c1c(Cl)ccc(Cl)c1Cl)C1CCS(=O)(=O)C1 (stereo not drawn)	9.6	-3.9	i	0.0	-0.9
COc1ccc(Nc2oc(COc3ccc(C)cc3)nc2C#N)cc1	41.7	0.6	i	4.2	12.3
Cc1ccc(O)c(NC2=C(Cl)C(=O)N(Cc3ccccc3)C2=O)c1	8.9	14.8	i	8.7*	2.2
O=C(CBr)c1ccc([N+](=O)[O-])c(CS(=O)(=O)c2ccc(Cl)cc2)c1	-6.5	5.6	i	-3.1	34.4*
CNCCCOc1ccc(Cl)cc1C(C)(C)C	-12.1	-3.0	i	-0.6	-0.8
O=[N+]([O-])c1ccc(-c2ccc(/C=N/Nc3nc(N4CCCCC4)nc(N4CCCCC4)n3)o2)cc1	11.9	-3.0	+	-0.6	1.0
O=C(/C=C/c1cccc(Cl)c1)c1nc2ccccc2[nH]1	55.9*	7.0	i	-3.8	14.0
O=C(Nc1c2c(nn1-c1ccccc1)CS(=O)(=O)C2)c1ccc(Br)o1	-3.2	0.4	i	0.5	6.8
O=C1NC(=S)S/C1=C/c1ccc(OC(=O)c2ccco2)cc1	-20.6	79.4*	+	-3.4	-11.7
COc1c2ccccc2nn1C(C)C	-8.7	-10.9	i	·	·
c1ccc(Cn2c(-c3ccccc3)nc3nc4ccccc4nc32)cc1	-7.8	-1.8	i	9.3*	-0.1
COc1ccc2[nH]c(C)c(CCN(Cc3cccs3)C(=S)Nc3cccc(F)c3)c2c1	5.7	7.4	+	-0.2	8.7
CN(C(=O)COC(=O)C1CCN(S(=O)(=O)c2c(Cl)cccc2Cl)CC1)C1CCCCC1	8.9	-4.5	i	2.8	2.9
Cc1c(CCOC(=O)c2cc([N+](=O)[O-])cc([N+](=O)[O-])c2)sc[n+]1CCCCS(=O)(=O)[O-]	4.1	-4.5	i	-0.7	5.2
CCCc1cc(=O)oc2c3c(cc(OCC(=O)N[C@@H](C)C(=O)O)c12)OC(C)(C)CC3	-5.6	-8.4	i	-0.7	0.9
Cc1oc2c(c1C(=O)c1ccccc1)C(=O)C(=O)c1ccccc1-2	-4.0	102.3*	?	3.2	-9.7
Cc1cccc(NC(=O)CCN2CCN(C/C=C/c3ccccc3)CC2)c1	3.3	-0.8	i	-2.3	2.5
O=C(Nc1nc2ccccc2s1)c1ccc(F)cc1	8.4	1.1	i	-1.4	13.4
CC(C)Oc1ccc(C(=O)/C=C2/C(=O)Nc3ccccc32)cc1	71.6*	3.1	i	0.7	-5.2
C=CCN(C(=O)Cc1cccs1)c1nc(-c2ccc(S(C)(=O)=O)cc2)cs1	-2.4	6.1	i	1.6	5.4
COc1cc(C2Oc3ccccc3C=C2[N+](=O)[O-])cc(OC)c1OC (stereo not drawn)	34.6	59.7*	i	-1.7	3.8
SMILES	EBI2 block	Granule exo inh	Myeloid diff MLP	MC4R barr agon	MC4R antag cAMP
Cc1c(C(=O)OCC(=O)Nc2ccc(N3CCOCC3)cc2)oc2ccccc12	1.8	-8.5	i	9.2*	-2.4
Cn1cccc1/C=C1\CC(C(C)(C)C)C/C(=C\c2cccn2C)C1=O (stereo not drawn)	20.5	8.4	+	-0.1	1.5
COc1cccc(C(=O)Nc2ccc3ccccc3c2)c1	13.2	-2.8	i	-0.3	1.0
COc1ccc(OC)c(CC(=O)Nc2ccc3c(c2)CCC3)c1	4.0	23.3	i	-0.3	2.1
Cc1ccc(NS(=O)(=O)c2cc([N+](=O)[O-])ccc2N/N=C/c2sc(N3CCOCC3)nc2-c2ccccc2)c(C)c1	5.1	6.6	+	-0.3	4.6
COCCN(C(=O)c1ccc2c(c1)C(=O)N(c1ccccc1Cl)C2=O)c1c(N)n(CC(C)C)c(=O)[nH]c1=O	-20.3	-0.2	i	1.0	11.8
CC(C)CC(=O)NC(C)C(c1cccs1)N1CCOCC1 (stereo not drawn)	-5.2	-3.2	i	-1.1	6.0
COCCn1c(-c2ccc(-c3ccc([N+](=O)[O-])cc3Br)o2)nc2c1c(=O)[nH]c(=O)n2CC(C)C	5.4	13.0	+	-1.9	5.2
CC(=O)c1cccc(S(=O)(=O)NCC2CCCCC2)c1	-11.3	-0.2	i	-0.5	1.9
CCOC(=O)C1CCN(Cc2cc(=O)oc3c(C)c(C)ccc23)CC1	-5.5	-14.6	+	-0.2	0.2
CCSc1nnc(-c2sc3nnc(-c4ccccc4)c(-c4ccccc4)c3c2N)o1	3.4	1.1	+	-1.2	21.4
CCCCNC(=O)CCCn1c(=O)[nH]c2ccc(Br)cc2c1=O	7.0	-0.1	+	0.7	3.5
O=C(/C(=C/c1ccc(Cl)cc1)c1nc2ccccc2[nH]1)c1cccs1	-2.2	96.3*	?	-1.7	8.7
COc1ccc(OCC(=O)NC2CCCN(Cc3ccc(Cl)cc3)C2)cc1 (stereo not drawn)	8.6	-10.3	i	0.3	13.3
C[C@H](CO)N1C[C@H](C)[C@@H](CN(C)C(=O)Nc2ccc(C(F)(F)F)cc2)Oc2c(NC(=O)Nc3ccc(C(F)(F)F)cc3)cccc2C1=O	43.2*	-2.6	i	-1.4	24.1
Cc1ccc(N(CC(=O)NCc2ccccc2)C(=O)CCC(=O)Nc2ccccn2)cc1C	3.2	13.6	i	-0.8	7.7
c1ccc(N2CCN(c3ccccc3)C2c2cccnc2)cc1	2.1	-1.2	i	1.4	-1.3
Cc1ccccc1Nc1nc(N)nc(COC(=O)[C@@H](NC(=O)c2ccccc2Cl)C(C)C)n1	7.1	-1.6	i	-4.2	2.1
CN1CCN(c2ncnc3scc(-c4ccccc4Cl)c23)CC1	-4.7	3.2	i	-1.3	-4.1
CCCCN1CCNC[C@@H]1Cc1ccc(O)cc1	2.0	1.6	+	1.3	-2.1
Cc1cccc(NC(=O)CSc2nc(C3CC3)nc3ccccc23)c1	5.7	3.5	i	1.7	8.6
Cc1cc(S(=O)(=O)Nc2c(NC3CCCCC3)c3ccccc3oc2=O)ccc1F	-0.1	-14.3	i	8.4*	5.6
O=C(Nc1ccc2oc(-c3ccc4ccccc4c3)nc2c1)c1ccc2c(c1)OCCO2	5.7	2.8	i	8.6*	17.6
CSc1ccc(OC2(C)CCN(Cc3ccc4c(c3)OCCO4)C2)cc1 (stereo not drawn)	5.7	12.0	i	-1.8	-4.7
N#Cc1ccc(C(=O)Nc2cccc(NC(=O)c3ccco3)c2)c(F)c1	-4.7	6.5	i	-3.2	1.9
O=C(N/C(=C\c1ccc(-c2ccccc2)o1)C(=O)N1CCOCC1)c1ccccc1	-12.2	-0.2	·	0.4	-6.9
CCOC(=O)/C(C#N)=C\c1ccc(O)c(OC)c1	6.2	-4.6	i	-2.3	-4.2
